Results published in ChEMBL document CHEMBL3785056, “New imidazoquinoxaline derivatives: Synthesis, biological evaluation on melanoma, effect on tubulin polymerization and structure-activity relationships” (Bioorg Med Chem, 2016).
Activity calls are given as the source filed them. The rule behind the calls is not given here.

How the values were obtained:
Tubulin (Sus scrofa) = Tubulin (Sus scrofa) (UniProt P02554+P02550); experiment: Inhibition of pig brain tubulin polymerization at 5 uM by spectrophotometric analysis
Sequence of Tubulin (Sus scrofa) (P02550 whole entry, looked up): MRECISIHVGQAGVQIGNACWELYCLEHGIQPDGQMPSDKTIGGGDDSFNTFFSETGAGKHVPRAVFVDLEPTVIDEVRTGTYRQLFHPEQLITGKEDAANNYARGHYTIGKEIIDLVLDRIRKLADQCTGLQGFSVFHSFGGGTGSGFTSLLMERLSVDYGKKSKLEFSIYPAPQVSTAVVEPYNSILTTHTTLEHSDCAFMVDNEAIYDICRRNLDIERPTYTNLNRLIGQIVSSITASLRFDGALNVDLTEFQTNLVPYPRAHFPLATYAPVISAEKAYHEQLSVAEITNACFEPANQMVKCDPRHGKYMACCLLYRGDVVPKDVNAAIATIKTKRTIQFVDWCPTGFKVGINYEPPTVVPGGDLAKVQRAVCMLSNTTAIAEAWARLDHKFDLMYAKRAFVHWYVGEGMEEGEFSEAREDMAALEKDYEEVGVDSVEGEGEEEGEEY
Sequence of Tubulin (Sus scrofa) (P02554 whole entry, looked up): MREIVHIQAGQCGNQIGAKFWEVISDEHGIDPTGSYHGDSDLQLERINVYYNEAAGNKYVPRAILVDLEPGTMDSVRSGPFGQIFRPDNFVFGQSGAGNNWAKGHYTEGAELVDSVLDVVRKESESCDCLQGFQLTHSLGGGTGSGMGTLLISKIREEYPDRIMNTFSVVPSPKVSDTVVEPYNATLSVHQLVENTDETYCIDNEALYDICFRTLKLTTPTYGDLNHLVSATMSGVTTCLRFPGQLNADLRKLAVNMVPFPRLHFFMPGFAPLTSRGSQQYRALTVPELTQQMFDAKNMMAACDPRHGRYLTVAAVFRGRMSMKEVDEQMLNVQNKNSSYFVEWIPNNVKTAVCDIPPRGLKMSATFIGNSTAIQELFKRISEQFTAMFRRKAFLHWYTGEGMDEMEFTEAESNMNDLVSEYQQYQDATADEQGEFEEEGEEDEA
Summary of the method: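 Compound 5 µM final, DMSO as negative control. Polymerization at 37 °C followed by turbidity at 350 nm, with ice added after 45 min to check depolymerization. Given as % inhibition from three independent experiments.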

A-375 [1] = experiment: Antiproliferative activity against human A375 cells assessed as cell growth inhibition after 96 hrs by MTT assay; format: functional, cell-based; conditions: A-375, 96 h
Summary of the method: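 A375 cells in RPMI-1640 with 10% heat-inactivated FBS, 37 °C, 5% CO2, seeded 5000 cells/well and attached overnight. Exposed 96 h to […] in 1% DMSO/medium. MTT read at 570 nm after isopropanol/HCl solubilization. Survival given as % of vehicle control. IC50 taken from sigmoidal dose-response curves, at least three experiments in triplicate.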

A-375 [2] = experiment: Cell cycle arrest in human A375 cells assessed as accumulation of cells at G2/M phase after 24 hrs by propidium iodide staining based flow cytometric analysis; format: functional
Summary of the method: (§1)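 A375 cells treated 24 h, washed in PBS and pelleted at 400g, 4 °C. Pellet lysed in ice-cold hypotonic solution (PI 25 µg/ml, 0.1% trisodium citrate, RNase A, 0.1% Triton X-100) and held overnight on ice. DNA content read by flow cytometry, giving G0/G1, S and G2/M percentages.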

A-375 [3] = experiment: Cell cycle arrest in human A375 cells assessed as effect on number of cells at S phase after 24 hrs by propidium iodide staining based flow cytometric analysis; format: functional; summary of the method: as §1
A-375 [4] = experiment: Cell cycle arrest in human A375 cells assessed as effect on number of cells at G0/G1 phase after 24 hrs by propidium iodide staining based flow cytometric analysis; format: functional; summary of the method: as §1

inhibition (Tubulin (Sus scrofa)) | IC50 (A-375 [1]) [nM] | SMILES | Activity (A-375 [2]) | Activity (A-375 [3]) | Activity (A-375 [4])
inactive | 2300 | CNc1nc2ccccc2n2c(-c3c(OC)cc(OC)cc3OC)cnc12 | – | – | –
3% | 1200 | CNc1nc2ccccc2n2c(-c3cc(OC)ccc3OC)cnc12 | – | – | –
inactive | 5900 | CNc1nc2ccccc2n2c(-c3cccc(OC)c3OC)cnc12 | – | – | –
98.5% | 220 | CNc1nc2ccccc2n2c(-c3cc(OC)cc(OC)c3)cnc12 | Dose-dependent effect | Dose-dependent effect | Dose-dependent effect
90% | 77 | CNc1nc2ccccc2n2c(-c3cccc(OC)c3O)cnc12 | – | – | –
63% | 300 | CNc1nc2ccccc2n2c(-c3ccc(OC)c(OC)c3)cnc12 | – | – | –
inactive | – | CNc1nc2ccccc2n2c(-c3ccccc3OC)cnc12 | – | – | –
11.3% | 2400 | Nc1nc2ccccc2n2c(-c3cccc(O)c3)cnc12 | – | – | –
84% | – | CNc1nc2ccccc2n2c(-c3cccc(OC)c3)cnc12 | Dose-dependent effect | Dose-dependent effect | Dose-dependent effect
41% | 200 | COc1cccc(-c2cnc3c(N)nc4ccccc4n23)c1 | – | – | –
inactive | 1500 | CNc1nc2ccccc2n2c(-c3ccc(OC)c(OC)c3OC)cnc12 | – | – | –
99% | – | CNc1nc2ccccc2n2c(-c3ccc(OC)cc3)cnc12 | Dose-dependent effect | Dose-dependent effect | Dose-dependent effect
inactive | 1250 | CNc1nc2ccccc2n2c(-c3cccc(O)c3)cnc12 | – | – | –
inactive | 1800 | CNc1nc2ccccc2n2c(-c3cc(OC)c(OC)c(OC)c3)cnc12 | – | – | –

SMILES | inhibition (Tubulin (Sus scrofa)) | IC50 (A-375 [1]) [nM] | Activity (A-375 [2]) | Activity (A-375 [3]) | Activity (A-375 [4])
COc1cc2c(c(OC)c1OC)-c1ccc(OC)c(=O)cc1[C@@H](NC(C)=O)CC2 [COLCHICINE] | – | 10 | – | – | –
